# From PubChem BioAssay AID602194 (The Scripps Research Institute Molecular Screening Center, 2012)
# In all, about 2,400 compounds went through this assay and about 140 (5.8%) were called active. These entries were drawn from the full list. A number with no mark means an inactive call.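 Rule for the calls: active = mean activation across replicates exceeds the hit threshold derived in the earlier primary screen (cut at about 18% in these data); inactive = the rest.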
# Target: Mu-type opioid receptor (Homo sapiens) + Delta-type opioid receptor (Homo sapiens) (UniProt P35372+P41143)
# Sequence (P35372 whole entry, looked up): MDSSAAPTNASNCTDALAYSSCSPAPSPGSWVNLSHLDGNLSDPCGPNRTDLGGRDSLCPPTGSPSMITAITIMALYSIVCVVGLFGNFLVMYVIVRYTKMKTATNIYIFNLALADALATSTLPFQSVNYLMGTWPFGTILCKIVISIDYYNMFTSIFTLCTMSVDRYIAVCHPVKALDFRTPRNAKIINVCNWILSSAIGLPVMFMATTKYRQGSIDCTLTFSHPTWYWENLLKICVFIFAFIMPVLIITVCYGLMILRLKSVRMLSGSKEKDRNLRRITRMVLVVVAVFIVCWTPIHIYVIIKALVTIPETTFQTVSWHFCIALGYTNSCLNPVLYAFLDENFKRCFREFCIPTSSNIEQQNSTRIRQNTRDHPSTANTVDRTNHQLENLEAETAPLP
# Sequence (P41143 whole entry, looked up): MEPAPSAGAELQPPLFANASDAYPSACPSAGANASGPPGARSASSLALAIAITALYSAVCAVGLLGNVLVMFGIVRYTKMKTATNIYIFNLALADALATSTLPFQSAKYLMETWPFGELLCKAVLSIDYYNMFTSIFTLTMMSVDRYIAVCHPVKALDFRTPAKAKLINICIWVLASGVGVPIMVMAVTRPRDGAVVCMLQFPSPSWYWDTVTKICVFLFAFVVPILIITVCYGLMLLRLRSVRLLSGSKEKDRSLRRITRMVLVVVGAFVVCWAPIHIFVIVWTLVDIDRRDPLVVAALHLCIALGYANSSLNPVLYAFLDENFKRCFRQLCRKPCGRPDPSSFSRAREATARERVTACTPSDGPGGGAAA
# Assay: OPRM1-OPRD1 heterodimer beta-arrestin recruitment activators – cell-based, luminescence, counter-screen for MC4R biased agonist project (AID 602194)
# Settings: U2OS PathHunter beta-arrestin, beta-gal luminescence; at 9.2 µM; stronger effect = higher value; percent of deltorphin B response, DMSO zero
# Summary of the method: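 Repeats: triplicate; Test system: U2OS Mu-Delta cell line; Benchmarks: Deltorphin B 0.9 µM final as 100%, DMSO only as 0%; Measured by: beta-gal complementation luminescence; Schedule: 3 h compound exposure at 37 °C, 1 h room-temperature readout; Dosing: single dose, 9.2 µM final nominal compound concentration.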
row,Structure (SMILES),activation
1,COc1ccc(C)c(Cn2c(-c3nonc3N)nc3ccccc32)c1,5.04%
2,COc1ccccc1NC(=O)Nc1nnc(Cc2ccc(F)cc2)s1,10.7%
3,CCN1CCC2(CC1)N=C(c1ccc(F)cc1)C(=S)N2C(=O)c1ccc(C)cc1,52% (active)
4,COCCNc1nc(Nc2ccccc2Cl)c2sc(-c3ccccc3)cc2n1,5.13%
5,COc1cc(NC(=O)c2cncc(-c3ccc(C#N)cc3)c2)cc(C(=O)Nc2cccc(C(F)(F)F)c2)c1,5.39%
6,O=C1N/C(=C/c2cccn2-c2ccccc2)C(=O)N1c1cccc(Cl)c1,6.05%
7,COCCN(CCOC)S(=O)(=O)c1ccc(C(=O)Nc2nc3c(s2)CCc2ccccc2-3)cc1,6.22%
8,CCOC(=O)c1[nH]c2c(c1-c1ccccc1)C(=O)CC(c1ccc(Cl)cc1)C2 (centres undefined),6.76%
9,CCN(CC)C(=O)Oc1ccc(Br)cc1C(=O)Nc1ccc(F)c(Cl)c1,3.45%
10,Cc1cccc(NC(=O)Nc2cccc(Oc3c(F)c(F)c(F)c(F)c3F)c2)c1,6.53%
11,Cc1ccc(-n2nc(C)c(/C=N/NC(=O)c3cccs3)c2Cl)cc1,7.37%
12,Cc1ccc2nc(-c3ccncc3)cc(C(=O)Nc3ccc(OC(F)F)cc3)c2c1,8.13%
13,CCOC(=O)c1c(-c2ccc(C)cc2C)csc1NC(=O)CSc1nnnn1C,7.04%
14,S=C(NCCCc1cnc[nH]1)NCCCN(Cc1ccc(Cl)c(Cl)c1)c1ccc(Br)cn1,5.39%
15,COc1cc(/C=C2\Oc3ccc(C#Cc4ccc(O)cc4)cc3C2=O)cc(OC)c1,11.3%
16,N#CCC(=O)N/N=C/c1cn(Cc2ccc3ccccc3c2)c2ccccc12,25.5% (active)
17,CC(=O)Nc1ccc(NC(=O)c2sc3nc4c(c(-c5ccc(C)cc5)c3c2N)CCC4)cc1,14.3%

row,Structure (SMILES),activation
1,COC(=O)c1nc2n(n1)C(c1ccc([N+](=O)[O-])cc1)C(C(=O)Nc1ccc(Cl)cc1)=C(C)N2 (centres undefined),3.4%
2,COc1ccc(Nc2oc(-c3ccccc3Cl)nc2C#N)cc1,6.69%
3,O=C(/C=C/c1c(Cl)cccc1Cl)NCc1ccccc1,5.53%
4,Fc1ccccc1/C=N/Nc1cc(N2CCCCC2)ncn1,7.52%
5,CN(C)CCCN(C(=O)c1ccc(S(=O)(=O)N2CCCCCC2)cc1)c1nc2ccc(Br)cc2s1,16.5%
6,O=C(COC(=O)c1cccc(Br)c1)Nc1cccc2c1C(=O)c1ccccc1C2=O,6.2%
7,COc1ccc(CC(N)c2csc(NC(=O)NC(c3ccccc3)c3ccccc3)n2)cc1 (centres undefined),27.4% (active)
8,Cc1ccc(-n2cc3ccc([N+](=O)[O-])cc3n2)cc1,7.27%
9,COC(=O)c1sccc1NC(=O)CCC1CCCC1,6.23%
10,O=C(OC12CC3CC(CC(C3)C1)C2)c1ccc(NCc2cc(O)ccc2O)cc1,7.74%
11,Cc1ccc(NC(=O)Nc2ccccc2)c(Br)c1,7.33%
12,CN(C)C(=O)c1cccc(-c2cnc3c(NC=O)cc(-c4ccc(F)cc4)cn23)c1,1.45%
13,O=C(CSc1ccccc1)Nc1nnc(/C=C/c2ccccc2)s1,6.5%
14,Cc1ccc(Nc2nnc(SCc3ccccc3)s2)cc1,8.17%
15,CC(=O)c1sc(NC(=O)CCCOc2ccccc2C)nc1C,7.21%
16,O=C(NC1CCCCCC1)c1cccnc1Sc1ccc(Cl)cc1,3.4%
17,O=C(Cn1cnc2c(nnn2-c2ccccc2)c1=O)N1CCC(Cc2ccccc2)CC1,3.51%
